Usually EC50 stands for the concentration needed to bring the measured effect to its halfway point. Read a high EC50 as a need for much substance.

Calls of active or inactive are those of the source. No cut-off for these calls is given here.

From ChEMBL document CHEMBL2390926, “Identification of novel FLT3 kinase inhibitors” (Eur J Med Chem, 2013) come the findings set out here.

The target of assay [1] is Fibroblast growth factor receptor 3 (Homo sapiens) (UniProt P22607). Put plainly: Inhibition of FGFR3 (unknown origin) transfected in mouse Ba/F3 cells at 5 uM after 24 hrs. To be noted: BaF3. It is filed as cell-based. An outline of the steps:
(§1)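 Kinase specificity panel: each Ba/F3 line transformed with one of 24 tyrosine kinases depends on that kinase to grow. Cells were given compound at 1 or 5 µM for 24 h, with DMSO as comparator. Percentage growth was read by ATP-lite luminescence and reported as mean ± SEM.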

For assay [2], the target named is T1, Ephrin type-A receptor 1 (Homo sapiens) (UniProt P21709).
T1 sequence (whole entry): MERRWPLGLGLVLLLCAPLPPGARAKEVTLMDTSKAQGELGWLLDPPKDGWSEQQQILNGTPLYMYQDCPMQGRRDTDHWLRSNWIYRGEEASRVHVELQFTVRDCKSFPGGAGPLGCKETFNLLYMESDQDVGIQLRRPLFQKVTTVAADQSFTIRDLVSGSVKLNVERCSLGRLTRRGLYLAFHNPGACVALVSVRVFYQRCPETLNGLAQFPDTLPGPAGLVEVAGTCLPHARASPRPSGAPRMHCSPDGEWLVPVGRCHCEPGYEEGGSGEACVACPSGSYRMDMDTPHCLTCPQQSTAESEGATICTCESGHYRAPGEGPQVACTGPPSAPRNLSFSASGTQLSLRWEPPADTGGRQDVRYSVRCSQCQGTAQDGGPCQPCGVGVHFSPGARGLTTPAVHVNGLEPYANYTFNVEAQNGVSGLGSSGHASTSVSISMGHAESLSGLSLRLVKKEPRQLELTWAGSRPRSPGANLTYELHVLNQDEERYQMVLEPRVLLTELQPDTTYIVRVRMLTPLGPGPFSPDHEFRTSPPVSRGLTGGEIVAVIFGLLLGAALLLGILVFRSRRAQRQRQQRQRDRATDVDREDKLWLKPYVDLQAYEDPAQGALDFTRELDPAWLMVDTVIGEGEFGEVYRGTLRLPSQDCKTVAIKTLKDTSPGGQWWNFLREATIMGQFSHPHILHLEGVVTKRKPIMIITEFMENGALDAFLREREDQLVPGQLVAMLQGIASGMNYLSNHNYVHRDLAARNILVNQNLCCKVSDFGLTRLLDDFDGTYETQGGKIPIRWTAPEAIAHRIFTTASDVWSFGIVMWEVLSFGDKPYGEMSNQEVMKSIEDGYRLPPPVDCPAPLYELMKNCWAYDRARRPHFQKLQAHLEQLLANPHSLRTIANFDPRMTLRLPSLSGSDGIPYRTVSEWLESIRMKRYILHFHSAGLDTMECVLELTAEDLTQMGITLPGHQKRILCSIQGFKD
Nature of the assay: Inhibition of EPHA1 (unknown origin) transfected in mouse Ba/F3 cells at 5 uM after 24 hrs. It is filed as cell-based. Conditions: BaF3. An outline of the steps:
as §1

A further assay deals with BaF3. Put plainly: Cytotoxicity against mouse BA/F3 cells transfected with FLT3-ITD-G697R at 1 uM after 24 hrs by plate reader analysis. Format: functional, cell-based.
Assay [3] addresses Leukocyte tyrosine kinase receptor (Homo sapiens) (UniProt P29376). Put plainly: Inhibition of LTK (unknown origin) transfected in mouse Ba/F3 cells at 5 uM after 24 hrs. Conditions: BaF3. It is filed as cell-based.
Assay [4] concerns the target NT-3 growth factor receptor (Homo sapiens) (UniProt Q16288). Nature of the assay: Inhibition of NTRK3 (unknown origin) transfected in mouse Ba/F3 cells at 5 uM after 24 hrs. It is filed as cell-based. To be noted: BaF3.
Assay [5] deals with Ephrin type-A receptor 2 (Homo sapiens) (UniProt P29317). Put plainly: Inhibition of EPHA2 (unknown origin) transfected in mouse Ba/F3 cells at 5 uM after 24 hrs. It is filed as cell-based. To be noted: BaF3. An outline of the steps: as §1
Sequence of Ephrin type-A receptor 2 (Homo sapiens) (P29317 whole entry): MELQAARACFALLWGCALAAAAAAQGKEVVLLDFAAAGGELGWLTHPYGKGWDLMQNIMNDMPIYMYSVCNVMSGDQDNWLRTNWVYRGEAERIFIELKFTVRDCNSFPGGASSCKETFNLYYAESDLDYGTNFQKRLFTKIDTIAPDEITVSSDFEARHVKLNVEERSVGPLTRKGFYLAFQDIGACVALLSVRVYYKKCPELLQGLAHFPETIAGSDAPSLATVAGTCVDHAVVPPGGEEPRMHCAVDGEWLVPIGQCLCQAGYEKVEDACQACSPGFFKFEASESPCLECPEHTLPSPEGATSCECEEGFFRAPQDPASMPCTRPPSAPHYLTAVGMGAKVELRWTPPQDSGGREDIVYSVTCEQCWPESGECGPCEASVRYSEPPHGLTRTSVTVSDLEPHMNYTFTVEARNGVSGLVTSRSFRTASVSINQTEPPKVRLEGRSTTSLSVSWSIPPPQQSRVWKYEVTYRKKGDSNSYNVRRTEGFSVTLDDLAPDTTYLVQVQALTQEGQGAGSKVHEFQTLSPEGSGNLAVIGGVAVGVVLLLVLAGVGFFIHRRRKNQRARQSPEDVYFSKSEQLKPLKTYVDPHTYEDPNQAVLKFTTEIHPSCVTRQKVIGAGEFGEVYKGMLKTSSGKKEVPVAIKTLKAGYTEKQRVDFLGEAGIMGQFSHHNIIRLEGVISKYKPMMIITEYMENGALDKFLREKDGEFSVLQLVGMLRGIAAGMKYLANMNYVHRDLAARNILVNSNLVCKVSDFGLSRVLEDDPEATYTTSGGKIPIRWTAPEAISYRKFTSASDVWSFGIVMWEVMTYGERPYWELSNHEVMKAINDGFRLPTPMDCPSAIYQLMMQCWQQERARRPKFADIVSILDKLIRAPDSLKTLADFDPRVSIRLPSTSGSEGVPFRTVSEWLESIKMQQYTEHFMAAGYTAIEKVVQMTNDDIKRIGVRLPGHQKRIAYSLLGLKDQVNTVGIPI
For assay [6], the target named is Ephrin type-A receptor 5 (Homo sapiens) (UniProt P54756). Put plainly: Inhibition of EPHA5 (unknown origin) transfected in mouse Ba/F3 cells up to 1 uM. Format: cell-based. Conditions: BaF3.
Sequence of Ephrin type-A receptor 5 (Homo sapiens) (P54756 whole entry): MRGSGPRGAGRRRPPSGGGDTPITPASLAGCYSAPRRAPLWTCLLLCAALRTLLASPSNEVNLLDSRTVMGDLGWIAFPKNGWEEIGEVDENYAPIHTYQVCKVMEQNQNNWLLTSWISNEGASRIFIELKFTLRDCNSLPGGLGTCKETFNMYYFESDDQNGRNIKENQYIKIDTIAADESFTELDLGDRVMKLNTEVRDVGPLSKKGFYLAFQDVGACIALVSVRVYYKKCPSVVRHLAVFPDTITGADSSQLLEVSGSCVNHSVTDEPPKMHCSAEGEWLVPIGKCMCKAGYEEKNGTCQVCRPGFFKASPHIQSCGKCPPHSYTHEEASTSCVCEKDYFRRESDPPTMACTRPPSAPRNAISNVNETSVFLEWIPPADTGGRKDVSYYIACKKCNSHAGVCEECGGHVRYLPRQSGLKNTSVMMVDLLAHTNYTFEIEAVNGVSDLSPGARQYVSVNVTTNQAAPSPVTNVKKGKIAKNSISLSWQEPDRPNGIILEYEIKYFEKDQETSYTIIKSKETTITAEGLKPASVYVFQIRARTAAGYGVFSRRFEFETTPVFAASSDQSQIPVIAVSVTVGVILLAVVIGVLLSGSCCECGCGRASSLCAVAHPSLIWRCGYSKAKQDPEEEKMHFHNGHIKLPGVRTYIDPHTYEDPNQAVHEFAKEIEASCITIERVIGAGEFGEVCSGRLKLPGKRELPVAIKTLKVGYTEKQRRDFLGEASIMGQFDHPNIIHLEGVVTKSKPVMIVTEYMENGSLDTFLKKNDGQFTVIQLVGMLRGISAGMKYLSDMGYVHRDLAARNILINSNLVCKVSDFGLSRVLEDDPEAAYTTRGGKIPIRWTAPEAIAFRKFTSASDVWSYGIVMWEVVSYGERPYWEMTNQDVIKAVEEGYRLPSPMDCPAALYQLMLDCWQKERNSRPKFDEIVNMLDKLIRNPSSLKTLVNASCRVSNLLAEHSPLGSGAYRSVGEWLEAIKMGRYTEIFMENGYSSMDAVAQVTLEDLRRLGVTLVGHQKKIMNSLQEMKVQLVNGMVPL
Assay [7] has as its target Proto-oncogene tyrosine-protein kinase ROS (Homo sapiens) (UniProt P08922). Nature of the assay: Inhibition of ROS1 (unknown origin) transfected in mouse Ba/F3 cells up to 1 uM. Format: cell-based. Conditions: BaF3.
The target of assay [8] is Proto-oncogene tyrosine-protein kinase Src (Homo sapiens) (UniProt P12931). Nature of the assay: Inhibition of SRC (unknown origin) transfected in mouse Ba/F3 cells up to 1 uM. It is filed as cell-based. To be noted: BaF3. The method in brief:
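Ba/F3 cells transformed by ROS1 or SRC, dependent on that kinase. Parental Ba/F3 grown with mouse IL-3 served as control. Seeded at 100,000 cells/ml. Eight concentrations (50–6400 nM) run in triplicate with DMSO negative control for 24 h. Viable cells quantified by ATP-lite luminescence, mean ± SEM.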

The test system of the next assay is MV4-11. Put plainly: Cytotoxicity against human MV4-11 cells after 24 hrs by plate reader analysis. To be noted: MV4-11, 24 h. Format: functional, cell-based. An outline of the steps:
(§2)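 Cells in RPMI 1640 with 10% FBS at 37 °C and 5% CO2 were seeded at 100,000 cells/ml. They were treated for 24 h at 8 concentrations (50–6400 nM), each in triplicate, with DMSO as negative control. Viable cells were measured by ATP-lite luminescence, and EC50 was taken from dose–response curves.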

In a further assay the test system is MOLM-13. Nature of the assay: Cytotoxicity against human MOLM13 cells after 24 hrs by plate reader analysis. To be noted: MOLM-13, 24 h. Format: functional, cell-based. An outline of the steps:
as §2

In the next assay the test system is KG-1. Put plainly: Cytotoxicity against human KG1 cells after 24 hrs by plate reader analysis. It is filed as functional, cell-based. To be noted: KG-1, 24 h. The method in brief: as §2

Sequence of Fibroblast growth factor receptor 3 (Homo sapiens) (P22607 23-806 limits assumed): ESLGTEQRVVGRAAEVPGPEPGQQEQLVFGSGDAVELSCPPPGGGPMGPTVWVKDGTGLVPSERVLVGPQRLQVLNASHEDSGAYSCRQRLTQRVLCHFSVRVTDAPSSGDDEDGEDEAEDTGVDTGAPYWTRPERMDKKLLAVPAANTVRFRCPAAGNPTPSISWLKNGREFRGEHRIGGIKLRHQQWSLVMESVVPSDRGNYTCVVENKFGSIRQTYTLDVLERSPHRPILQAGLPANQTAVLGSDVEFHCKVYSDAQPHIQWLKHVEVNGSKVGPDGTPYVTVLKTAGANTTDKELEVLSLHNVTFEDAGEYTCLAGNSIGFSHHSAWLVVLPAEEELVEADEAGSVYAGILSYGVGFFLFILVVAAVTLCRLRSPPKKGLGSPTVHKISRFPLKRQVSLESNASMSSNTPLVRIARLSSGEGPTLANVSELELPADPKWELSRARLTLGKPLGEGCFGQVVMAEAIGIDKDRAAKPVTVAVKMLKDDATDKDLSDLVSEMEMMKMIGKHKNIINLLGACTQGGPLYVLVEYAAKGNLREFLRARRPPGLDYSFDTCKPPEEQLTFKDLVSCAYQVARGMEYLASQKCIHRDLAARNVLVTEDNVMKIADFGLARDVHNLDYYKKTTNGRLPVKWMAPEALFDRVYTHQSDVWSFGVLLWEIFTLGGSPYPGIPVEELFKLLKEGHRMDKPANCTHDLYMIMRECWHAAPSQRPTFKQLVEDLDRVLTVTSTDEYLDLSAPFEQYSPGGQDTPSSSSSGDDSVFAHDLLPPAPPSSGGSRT
Sequence of Leukocyte tyrosine kinase receptor (Homo sapiens) (P29376 whole entry): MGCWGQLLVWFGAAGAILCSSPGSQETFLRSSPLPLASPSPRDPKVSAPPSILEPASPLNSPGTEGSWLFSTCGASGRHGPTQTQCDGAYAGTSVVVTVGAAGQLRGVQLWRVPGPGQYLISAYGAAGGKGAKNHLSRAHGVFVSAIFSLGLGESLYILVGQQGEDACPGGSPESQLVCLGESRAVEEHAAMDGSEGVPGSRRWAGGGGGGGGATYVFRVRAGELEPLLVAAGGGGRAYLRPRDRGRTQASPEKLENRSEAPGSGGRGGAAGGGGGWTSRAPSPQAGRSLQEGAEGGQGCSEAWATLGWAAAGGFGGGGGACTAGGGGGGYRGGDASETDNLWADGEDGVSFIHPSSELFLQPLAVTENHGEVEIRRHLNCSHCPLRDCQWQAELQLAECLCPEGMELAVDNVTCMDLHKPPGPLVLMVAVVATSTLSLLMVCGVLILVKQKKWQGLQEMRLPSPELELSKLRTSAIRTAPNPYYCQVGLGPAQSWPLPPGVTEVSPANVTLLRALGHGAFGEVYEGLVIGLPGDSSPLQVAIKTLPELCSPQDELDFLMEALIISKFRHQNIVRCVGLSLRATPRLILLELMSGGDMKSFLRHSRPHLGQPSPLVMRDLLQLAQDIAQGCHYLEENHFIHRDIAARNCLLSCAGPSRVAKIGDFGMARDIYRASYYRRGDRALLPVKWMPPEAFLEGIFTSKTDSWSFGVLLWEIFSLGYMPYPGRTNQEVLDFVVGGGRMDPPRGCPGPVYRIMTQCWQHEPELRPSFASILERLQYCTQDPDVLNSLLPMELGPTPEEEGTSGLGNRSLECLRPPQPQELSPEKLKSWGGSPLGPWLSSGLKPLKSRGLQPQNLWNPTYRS
Sequence of NT-3 growth factor receptor (Homo sapiens) (Q16288 32-839 limits assumed): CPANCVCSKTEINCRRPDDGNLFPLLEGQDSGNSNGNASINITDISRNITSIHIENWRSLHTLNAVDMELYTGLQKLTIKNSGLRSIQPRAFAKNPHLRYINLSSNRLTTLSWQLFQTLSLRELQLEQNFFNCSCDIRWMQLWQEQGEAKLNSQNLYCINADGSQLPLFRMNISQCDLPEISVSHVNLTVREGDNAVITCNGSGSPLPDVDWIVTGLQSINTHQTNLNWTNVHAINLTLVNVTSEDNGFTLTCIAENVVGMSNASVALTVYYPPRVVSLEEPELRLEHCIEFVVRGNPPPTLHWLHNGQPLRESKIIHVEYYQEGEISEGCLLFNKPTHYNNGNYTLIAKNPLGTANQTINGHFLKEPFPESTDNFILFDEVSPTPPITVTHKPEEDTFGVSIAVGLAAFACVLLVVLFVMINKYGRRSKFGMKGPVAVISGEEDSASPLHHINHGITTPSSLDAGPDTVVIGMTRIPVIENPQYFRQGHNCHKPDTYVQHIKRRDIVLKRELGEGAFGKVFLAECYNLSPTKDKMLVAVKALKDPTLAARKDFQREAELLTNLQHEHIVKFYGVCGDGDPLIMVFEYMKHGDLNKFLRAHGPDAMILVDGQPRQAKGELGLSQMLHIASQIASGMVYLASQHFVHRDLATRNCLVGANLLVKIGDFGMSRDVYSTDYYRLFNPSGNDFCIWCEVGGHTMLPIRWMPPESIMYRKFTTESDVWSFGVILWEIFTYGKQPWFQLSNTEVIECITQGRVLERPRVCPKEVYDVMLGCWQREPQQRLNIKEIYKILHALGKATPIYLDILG
Sequence of Proto-oncogene tyrosine-protein kinase Src (Homo sapiens) (P12931 2-536 limits assumed): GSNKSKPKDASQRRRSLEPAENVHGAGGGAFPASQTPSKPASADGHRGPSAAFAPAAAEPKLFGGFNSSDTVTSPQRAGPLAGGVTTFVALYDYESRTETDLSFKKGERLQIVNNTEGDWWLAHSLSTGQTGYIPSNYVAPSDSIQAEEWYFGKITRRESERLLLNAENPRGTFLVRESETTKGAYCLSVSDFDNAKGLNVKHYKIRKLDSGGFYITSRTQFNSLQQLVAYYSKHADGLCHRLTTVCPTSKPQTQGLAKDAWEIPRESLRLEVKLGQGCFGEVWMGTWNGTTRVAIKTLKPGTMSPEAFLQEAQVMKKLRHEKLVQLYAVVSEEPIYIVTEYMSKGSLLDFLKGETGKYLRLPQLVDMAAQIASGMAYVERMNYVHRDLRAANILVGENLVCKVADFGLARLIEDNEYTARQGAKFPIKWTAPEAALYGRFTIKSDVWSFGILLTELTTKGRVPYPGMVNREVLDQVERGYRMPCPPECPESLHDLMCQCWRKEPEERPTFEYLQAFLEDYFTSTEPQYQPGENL

Regarding `Cc1ccc(-n2cnc3cc(Nc4nnc(C)c5ccccc45)ccc32)cc1`, the inhibition result in assay [1], in assay [2], in [3], in assay [4] and in [5] was “inactive” throughout. In the assay with BaF3, the outcome was Active.

With `Fc1ccc(-c2n[nH]cc2-c2ccncc2)cc1Cl`, the inhibition entry in [6], in assay [1], in [7], in [2], in assay [3] and in [8] was “inactive” throughout. In addition, the inhibition entry in assay [4] and in assay [5] was “inactive” in each case.

With `COc1ccc(C(=O)Nc2cc(-c3ccccc3)[nH]n2)cc1`, the EC50 in the assay with MV4-11 worked out at 142 nM; in the assay with MOLM-13, 292 nM; in the assay on KG-1, 15000 nM. Also, the outcome with BaF3 was Active.
